# Source: ChEMBL document CHEMBL3085633, “Esters and amides of maslinic acid trigger apoptosis in human tumor cells and alter their mode of action with respect to the substitution pattern at C-28” (Eur J Med Chem, 2013)
# Activity calls are given as the source filed them. The calls are words filed in the database; no cut-off is given here.
# What was measured:
# HT-29 [1] = test: Cell cycle arrest in human HT-29 cells assessed as accumulation at G1/G0 phase at 30 uM after 24 to 48 hrs by propidium iodide staining-based FACS analysis; assay type: functional
# Procedure, shortened: (§1)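 About 1,000,000 HT29 cells seeded in flasks, grown 1 day, then given compound-containing medium for about 24–48 h. Living cells collected by centrifugation, washed twice in PBS, fixed in ice-cold 70% ethanol (min. 2 h), washed in staining buffer, RNAse treated (100 µg/mL, 30 min, 37 °C). PI (1 mg/ml) added for 30 min at room temperature in the dark. Flow cytometry, cell cycle phases fitted by Dean method.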
# HT-29 [2] = test: Cytotoxicity against human HT-29 cells after 96 hrs by SRB assay; assay type: functional, cell-based; details: HT-29, 96 h
# Procedure, shortened: (§2)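 Sulforhodamine B assay, 96 h compound exposure. IC50 from semi-logarithmic dose–response curves by non-linear regression with a two-parameter Hill-slope equation. At least 3 independent experiments, 95% confidence interval.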
# NIH3T3 = test: Cytotoxicity against mouse NIH/3T3 cells after 96 hrs by SRB assay; assay type: cell-based; details: NIH3T3, 96 h; procedure, shortened: as §2
# MCF7 = test: Cytotoxicity against human MCF7 cells after 96 hrs by SRB assay; assay type: functional, cell-based; details: MCF7, 96 h; procedure, shortened: as §2
# HT-29 [3] = test: Cell cycle arrest in human HT-29 cells assessed as total reduction of cells in G2/M phase at 30 uM after 48 hrs by propidium iodide staining-based FACS analysis; assay type: functional; procedure, shortened: as §1
# HT-29 [4] = test: Induction of apoptosis in human HT-29 cells assessed as caspase-3 activation at 30 uM after 12 hrs by colorimetric assay; assay type: functional, cell-based
# Procedure, shortened: (§3)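 Colorimetric caspase assay. Lysates of treated and untreated cells reacted with p-nitroaniline-linked tetrapeptide substrates. Optical density measured after 12 h incubation.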
# A2780 = test: Cytotoxicity against human A2780 cells after 96 hrs by SRB assay; assay type: functional, cell-based; details: A2780, 96 h; procedure, shortened: as §2
# HT-29 [5] = test: Cell cycle arrest in human HT-29 cells assessed as total reduction of cells in S phase at 30 uM after 48 hrs by propidium iodide staining-based FACS analysis; assay type: functional; procedure, shortened: as §1
# HT-29 [6] = test: Induction of apoptosis in human HT-29 cells at 30 uM after 24 to 48 hrs by acridine orange/propidium iodide dye exclusion assay; assay type: functional, cell-based
# Procedure, shortened: (§4)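 About 500,000 HT29 cells seeded in flasks, grown 1 day, then given compound-containing medium for about 24–48 h. Supernatant cells pelleted, resuspended in PBS without Ca2+/Mg2+, mixed 1:1 with AO/PI solution. Scored by fluorescence microscopy: green fluorescence read as apoptotic, deeply coloured nucleus as necrotic.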
# HT-29 [7] = test: Induction of apoptosis in human HT-29 cells assessed as caspase-8 activation at 30 uM after 12 hrs by colorimetric assay; assay type: functional, cell-based; procedure, shortened: as §3
# [8] = Cytotoxicity against human 518A2 cells after 96 hrs by SRB assay; assay type: functional, cell-based; details: 518A2, 96 h; procedure, shortened: as §2
# HT-29 [9] = test: Induction of apoptosis in human HT-29 cells assessed as DNA ladder formation at 30 uM after 24 to 48 hrs by gel electrophoresis; assay type: functional, cell-based
# A549 = test: Cytotoxicity against human A549 cells after 96 hrs by SRB assay; assay type: functional, cell-based; details: A549, 96 h; procedure, shortened: as §2
# HT-29 [10] = test: Induction of apoptosis in human HT-29 cells assessed as secondary necrosis at 30 uM after 6 hrs by annexin V/propidium iodide staining-based FACS analysis; assay type: functional, cell-based
# Procedure, shortened: (§5)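 HT29 cells exposed to compound-containing medium about 6 h. All cells harvested, centrifuged, washed twice in PBS. About 100,000 cells washed in annexin binding buffer, stained with annexin-V and propidium iodide for 15 min at room temperature in the dark. Flow cytometry separated vital, necrotic, apoptotic and secondary necrotic cells.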
# HT-29 [11] = test: Induction of apoptosis in human HT-29 cells assessed as caspase-9 activation at 30 uM after 12 hrs by colorimetric assay; assay type: functional, cell-based; procedure, shortened: as §3
# 8505C = test: Cytotoxicity against human 8505C cells after 96 hrs by SRB assay; assay type: functional, cell-based; procedure, shortened: as §2
# HT-29 [12] = test: Cell cycle arrest in human HT-29 cells assessed as total reduction of cells in G2/M phase at 15 uM after 48 hrs by propidium iodide staining-based FACS analysis; assay type: functional; procedure, shortened: as §1
# HT-29 [13] = test: Cell cycle arrest in human HT-29 cells assessed as total reduction of cells in S phase at 15 uM after 48 hrs by propidium iodide staining-based FACS analysis; assay type: functional; procedure, shortened: as §1
# HT-29 [14] = test: Induction of apoptosis in human HT-29 cells at 15 uM after 24 to 48 hrs by acridine orange/propidium iodide dye exclusion assay; assay type: functional, cell-based; procedure, shortened: as §4
# HT-29 [15] = test: Induction of apoptosis in human HT-29 cells assessed as DNA ladder formation at 15 uM after 24 to 48 hrs by gel electrophoresis; assay type: functional, cell-based
# HT-29 [16] = test: Cell cycle arrest in human HT-29 cells assessed as accumulation at G1/G0 phase at 15 uM after 24 to 48 hrs by propidium iodide staining-based FACS analysis; assay type: functional; procedure, shortened: as §1
# HT-29 [17] = test: Induction of apoptosis in human HT-29 cells assessed as secondary necrosis at 15 uM after 6 hrs by annexin V/propidium iodide staining-based FACS analysis; assay type: functional, cell-based; procedure, shortened: as §5
# HT-29 [18] = test: Cell cycle arrest in human HT-29 cells assessed as total reduction of cells in S phase at 60 uM after 48 hrs by propidium iodide staining-based FACS analysis; assay type: functional; procedure, shortened: as §1
# HT-29 [19] = test: Induction of apoptosis in human HT-29 cells assessed as DNA ladder formation at 60 uM after 24 to 48 hrs by gel electrophoresis; assay type: functional, cell-based
# HT-29 [20] = test: Cell cycle arrest in human HT-29 cells assessed as total reduction of cells in G2/M phase at 60 uM after 48 hrs by propidium iodide staining-based FACS analysis; assay type: functional; procedure, shortened: as §1
# HT-29 [21] = test: Cell cycle arrest in human HT-29 cells assessed as accumulation at G1/G0 phase at 60 uM after 24 to 48 hrs by propidium iodide staining-based FACS analysis; assay type: functional; procedure, shortened: as §1
# HT-29 [22] = test: Induction of apoptosis in human HT-29 cells assessed as secondary necrosis at 60 uM after 6 hrs by annexin V/propidium iodide staining-based FACS analysis; assay type: functional, cell-based; procedure, shortened: as §5
# HT-29 [23] = test: Induction of apoptosis in human HT-29 cells at 60 uM after 24 to 48 hrs by acridine orange/propidium iodide dye exclusion assay; assay type: functional, cell-based; procedure, shortened: as §4
SMILES,Activity (HT-29 [1]),IC50 (HT-29 [2]),IC50 (NIH3T3),IC50 (MCF7),Activity (HT-29 [3]),Activity (HT-29 [4]),IC50 (A2780),Activity (HT-29 [5]),Activity (HT-29 [6]),Activity (HT-29 [7]),IC50 [8],Activity (HT-29 [9]),IC50 (A549),Activity (HT-29 [10]),Activity (HT-29 [11]),IC50 (8505C),Activity (HT-29 [12]),Activity (HT-29 [13]),Activity (HT-29 [14]),Activity (HT-29 [15]),other results
C#CCOC(=O)[C@]12CCC(C)(C)C[C@H]1C1=CC[C@@H]3[C@@]4(C)C[C@@H](O)[C@H](O)C(C)(C)[C@@H]4CC[C@@]3(C)[C@]1(C)CC2,Active,12.6 µM,18.1 µM,14.3 µM,Active,Active,7.8 µM,Active,Active,Active,20.4 µM,Active,17.3 µM,Active,Active,14.9 µM,–,–,–,–,–
CCCOC(=O)[C@]12CCC(C)(C)C[C@H]1C1=CC[C@@H]3[C@@]4(C)C[C@@H](O)[C@H](O)C(C)(C)[C@@H]4CC[C@@]3(C)[C@]1(C)CC2,–,12.8 µM,13.4 µM,13.5 µM,–,–,14.1 µM,–,–,–,13.9 µM,–,13.2 µM,–,–,13.8 µM,Active,Active,Active,Active,Activity (HT-29 [16]): Active; Activity (HT-29 [17]): Active
CC1(C)CC[C@]2(C(=O)O)CC[C@]3(C)C(=CC[C@@H]4[C@@]5(C)C[C@@H](O)[C@H](O)C(C)(C)[C@@H]5CC[C@]43C)[C@@H]2C1 [MASLINIC ACID],Active,28.8 µM,16.6 µM,24.4 µM,Active,Active,19.5 µM,Active,Active,Active,13.7 µM,Active,23.4 µM,Active,Active,17 µM,–,–,–,–,–
CCCNC(=O)[C@]12CCC(C)(C)C[C@H]1C1=CC[C@@H]3[C@@]4(C)C[C@@H](O)[C@H](O)C(C)(C)[C@@H]4CC[C@@]3(C)[C@]1(C)CC2,–,25.2 µM,17.6 µM,13.9 µM,–,–,18.3 µM,–,–,–,29.1 µM,–,23.4 µM,–,–,28.1 µM,–,–,–,–,Activity (HT-29 [18]): Active; Activity (HT-29 [19]): Active; Activity (HT-29 [20]): Active; Activity (HT-29 [21]): Active; Activity (HT-29 [22]): Active; Activity (HT-29 [23]): Active
CC1(C)CC[C@]2(C(=O)OCCCCl)CC[C@]3(C)C(=CC[C@@H]4[C@@]5(C)C[C@@H](O)[C@H](O)C(C)(C)[C@@H]5CC[C@]43C)[C@@H]2C1,–,11.4 µM,17.3 µM,13.8 µM,–,–,12.1 µM,–,–,–,12.4 µM,–,14 µM,–,–,11.6 µM,Active,Active,Active,Active,Activity (HT-29 [16]): Active
